We go through 48 variants from the RNAGym collection of RNA variant scans (doi:10.1002/anie.201605470).

B1: Osa-1-4 twister ribozyme (parent)
chain: CCGCCUAACACUGCCAAUGCCGGUCCCAAGCCCGGAUAAAAGUGGAGGGGGCGG

Variants of B1 are the subject of this series. The series is described as follows: self-cleavage, relative activity (ratio to wild type); higher = more cleavage; co-transcriptional. The essentials: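 For each read, cleavage status was taken from whether upstream sequence was present. The reads came from an Oryza sativa twister ribozyme of 54 nucleotides, whose DNA template was synthesised with 97 % wild-type base and 1 % of each other base at the 48 positions downstream of the cleavage site. The template was transcribed in vitro at 37 °C for 2 h with co-transcriptional self-cleavage, and the RNA was reverse-transcribed using a template-switching oligonucleotide, PCR-amplified and deep-sequenced. Relative activity is the fraction cleaved normalised to wild type.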
Turning to CCGCCUAACACUGCCAAUGCCGGUCCCAUGCCCGGUUAAAAGUGGAGGGGGCGG, the self-cleavage worked out at 0.17. Regarding CCGCCUAACACUGCCAAUGCCGGUCCCAUGCCCGGGUAAAAGUGGAGGGGGCGG, the self-cleavage came to 0.24.

As to CCGCCUAACACUGCCAAUGCCGGUCCCAUGCCCGGCUAAAAGUGGAGGGGGCGG, the self-cleavage came out at 0.03. Turning to CCGCCUAACACUGCCAAUGCCGGUCCCAUGCACGGAUAAAAGUGGAGGGGGCGG, the self-cleavage turned out to be 0.04.

In the case of CCGCCUAACACUGGCAAUGCCGGUCCCAUGCCCGGAUAAAAGUGGAGGGGGCGG, the self-cleavage amounted to 0.04. Take CCGCCUAACACUGACAAUGCCGGUCCCAUGCCCGGAUAAAAGUGGAGGGGGCGG: the self-cleavage came to 0.03.

As to CCGCCUAACACUGUCAAUGCCGGUCCCAUGCCCGGAUAAAAGUGGAGGGGGCGG, the self-cleavage was found to be 0.05. The same measure for CCGCCUAACACUGCCAAUGCCGGUCCCAUGCCCGGAUGAAAGUGGAGGGGGCGG: 0.09; for CCGCCUAACACUGCCAAUGCCGGUCCCAUGCCCGGAUCAAAGUGGAGGGGGCGG: 0.08. The same measure for CCGCCUAACACUGCCAAUGCCGGUCCCAUGCCCGGAUUAAAGUGGAGGGGGCGG: 0.09; for CCGCCUAACACUGCGAAUGCCGGUCCCAUGCCCGGAUAAAAGUGGAGGGGGCGG: 0.09; for CCGCCUAACACUGCAAAUGCCGGUCCCAUGCCCGGAUAAAAGUGGAGGGGGCGG: 0.04. Turning to CCGCCUAACACUGCUAAUGCCGGUCCCAUGCCCGGAUAAAAGUGGAGGGGGCGG, the self-cleavage turned out to be 0.07. Regarding CCGCCUAACACUGCCAAUGCCGGUCCCAGGCCCGGAUAAAAGUGGAGGGGCCGG, the self-cleavage was 0.05. The same measure for CCGCCUAACACUGCCAAUGCCGGUCCCAGGCCCGGAUAAAAGUGGAGGGGUCGG: 0.06. For the variant CCGCCUAACACUGCCAAUGCCGGUCCCAGGCCCGGAUAAAAGUGGAGGGGACGG, the self-cleavage was determined as 0.1. As for CCGCCUAACACUGCCAAUGCCGGUCCCAGGCCCGGAUAAAAGUCGAGGGGGCGG, the self-cleavage was 0.16.

On to CCGCCUAACACUGCCAAUGCCGGUCCCAGGCCCGGAUAAAAGUUGAGGGGGCGG, for which the self-cleavage is 0.08. On to CCGCCUAACACUGCCAAUGCCGGUCCCAGGCCCGGAUAAAAGUGGAGGGCGCGG, for which the self-cleavage turned out to be 0.08. Turning to CCGCCUAACACUGCCAAUGCCGGUCCCAGGCCCGGAUAAAAGUGGAGGGUGCGG, the self-cleavage was 0.17.

On to CCGCCUAACACUGCCAAUGCCGGUCCCAGGCCCGGAUAAAAGUGGAGGGAGCGG, for which the self-cleavage is 0.27. To CCGCCUAACACUGCCAAUGCCGGUCCCAUGCCCGGAUAAAAGUGGAGGGGGCGG belongs 0.21. As to CCGCCUAACACUGCCAAUGCCGGUCCCAGGCCCGGAUAAAAGUGGAGGGGGCAG, the self-cleavage was determined as 0.07. Take CCGCCUAACACUGCCAAUGCCGGUCCCAGGCCCGGAUAAAAGUGGAGGGGGCUG: the self-cleavage is 0.07. On to CCGCCUAACACUGCCAAUGCCGGUCCCAGGCCCGGAUAAAAGUGGAGGGGGCCG, for which the self-cleavage is 0.06. With CCGCCUAACAAUGCCAAUGCCGGUCCCAUGCCCGGAUAAAAGUGGAGGGGGCGG, the self-cleavage stood at 0.05. For the variant CCGCCUAACAUUGCCAAUGCCGGUCCCAUGCCCGGAUAAAAGUGGAGGGGGCGG, the self-cleavage was 0.08. In the case of CCGCCUAACAGUGCCAAUGCCGGUCCCAUGCCCGGAUAAAAGUGGAGGGGGCGG, the self-cleavage is 0.04.

For CCGCCUAAGACUGCCAAUGCCGGUCCCAUGCCCGGAUAAAAGUGGAGGGGGCGG, the self-cleavage came to 0.07. For the variant CCGCCUAAAACUGCCAAUGCCGGUCCCAUGCCCGGAUAAAAGUGGAGGGGGCGG, the self-cleavage was determined as 0.03. To CCGCCUAAUACUGCCAAUGCCGGUCCCAUGCCCGGAUAAAAGUGGAGGGGGCGG belongs 0.05; to CCGCCUAACACUGCCAAAGCCGGUCCCAGGCCCGGAUAAAAGUGGAGGGGGCGG, 0.23. Take CCGCCUAACACUGCCAAGGCCGGUCCCAGGCCCGGAUAAAAGUGGAGGGGGCGG: the self-cleavage amounted to 0.34. With CCGCCUAACACUGCCAACGCCGGUCCCAGGCCCGGAUAAAAGUGGAGGGGGCGG, the self-cleavage stood at 0.23. Take CCGCCUAACACUGCCAAUGCCGGUCCCAGGCCCGGAUAAAAGUGGAGGGGGCGC: the self-cleavage was 0.08. As to CCGCCUAACACUGCCAAUGCCGGUCCCAGGCCCGGAUAAAAGUGGAGGGGGCGA, the self-cleavage came to 0.15. CCGCCUAACACUGCCAAUGCCGGUCCCAGGCCCGGAUAAAAGUGGAGGGGGCGU: the self-cleavage was 0.37.

With CCGCCUAACACUGCCAAUGCCGGUCCGAUGCCCGGAUAAAAGUGGAGGGGGCGG, the self-cleavage amounted to 0.05.

With CCGCCUAACACUGCCAAUGCCGGUCCAAUGCCCGGAUAAAAGUGGAGGGGGCGG, the self-cleavage was 0.03.

As to CCGCCUAACACUGCCAAUGCCGGUCCUAUGCCCGGAUAAAAGUGGAGGGGGCGG, the self-cleavage came out at 0.08. The same measure for CCGCCUAACACUGCCAAUGCCGGGCCCAGGCCCGGAUAAAAGUGGAGGGGGCGG: 0.02; for CCGCCUAACACUGCCAAUGCCGGCCCCAGGCCCGGAUAAAAGUGGAGGGGGCGG: 0.08; for CCGCCUAACACUGCCAAUGCCGGACCCAGGCCCGGAUAAAAGUGGAGGGGGCGG: 0.07. To CCGCCUAACACUGCCAAUGCCGGUCCCAUGUCCGGAUAAAAGUGGAGGGGGCGG belongs 0.06. Regarding CCGCCUAACACUGCCAAUGCCGGUCCCAUGGCCGGAUAAAAGUGGAGGGGGCGG, the self-cleavage was determined as 0.03. As for CCGCCUAACACUGCCAAUGCCGGUCCCAUGACCGGAUAAAAGUGGAGGGGGCGG, the self-cleavage is 0.02. The same measure for CCGCCUAACACUGCCAAUGCCGGUCCCAGGCCCGGAUAAAAGUGGAGUGGGCGG: 0.03. Consider CCGCCUAACACUGCCAAUGCCGGUCCCAGGCCCGGAUAAAAGUGGAGAGGGCGG, for which the self-cleavage was 0.04.
